From ChEMBL document CHEMBL1687770, “Activity of a trisubstituted pyrrole in inhibiting sporozoite invasion and blocking malaria infection” (2010)
Calls of active or inactive are those of the source. The calls are words filed in the database; no cut-off is given here.

Key:
Plasmodium yoelii [1] = assay: Antimalarial activity against Plasmodium yoelii 17XNL infected in Swiss-Webster mouse liver assessed as reduction liver-stage infection at 50 mg/kg, ip administered 15 mins before infection measured up to 22 days; assay type: functional, organism-based; parameters: dose 50 mg/kg
Summary of the method: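 Female Swiss-Webster mice (6–8 weeks, n = 3) received one ip dose of 50 mg/kg in PBS, or PBS alone, before iv infection with P. yoelii 17XNL sporozoites (1 × 10⁴/mouse). The prepatent period was followed by daily Giemsa-stained blood smears.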

Plasmodium yoelii [2] = assay: Antimalarial activity against Plasmodium yoelii infected in Swiss-Webster mouse liver assessed as reduction of parasite burden at 50 mg/kg, ip administered 15 mins before infection measured up to 22 days relative to PBS treated group; conditions: route intraperitoneal
Plasmodium berghei [3] = assay: Antimalarial activity against Plasmodium berghei NK65 infected in human HepG2 cells assessed as reduction of liver stage parasites level at 2 uM treated for 12 hrs measured 40 hrs after drug washout; assay type: functional, organism-based
Summary of the method: (§1)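 P. berghei NK65 sporozoites from mosquito salivary glands (5 × 10⁴/well) added to HepG2 cells seeded the day before in DMEM/10% FCS, with compound at 0.5, 2 or 10 μM. At 12 h p.i. the medium was replaced with compound-free medium. Liver stages at 40 h p.i. were stained with MAb 2E6 and FITC anti-mouse IgG and counted by fluorescence microscopy. At least three experiments, each in duplicate.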

Plasmodium berghei [4] = assay: Antimalarial activity against Plasmodium berghei NK65 infected in human HepG2 cells assessed as reduction of liver stage parasites level treated for 12 hrs measured 40 hrs after drug washout; assay type: functional, organism-based; summary of the method: as §1
Plasmodium berghei [5] = assay: Antimalarial activity against PbPKG knockout Plasmodium berghei NK65 infected in human HepG2 cells assessed as reduction of liver stage parasites level treated for 3 hrs measured 40 hrs after drug washout; assay type: functional, organism-based
Plasmodium yoelii [6] = assay: Antimalarial activity against Plasmodium yoelii 17XNL infected in Swiss-Webster mouse liver assessed as reduction of parasite burden at 50 mg/kg, ip administered 15 mins before infection measured up to 22 days relative to PBS treated group; assay type: functional; conditions: route intraperitoneal
Plasmodium berghei [7] = assay: Antimalarial activity against Plasmodium berghei NK65 assessed as reduction of number of complex trails up to 10 uM relative to untreated control; assay type: functional; parameters: scale not given: the % may be the effect or the level left
Summary of the method: (§2)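 Gliding assay. Slides were coated with anti-CSP MAb 3D11 (10 μg/ml). P. berghei NK65 sporozoites (1 × 10⁴/well) were added with compound at 0.5, 2 or 10 μM in DMEM with 3% BSA and incubated 2 h at 37°C. Wells were fixed with paraformaldehyde and blocked. Trails were stained with biotinylated 3D11 and streptavidin-FITC.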

Plasmodium berghei [8] = assay: Inhibition of Plasmodium berghei NK65 motility up to 10 uM after 2 hrs; assay type: functional, organism-based; summary of the method: as §2
Plasmodium berghei [9] = assay: Antimalarial activity against Plasmodium berghei NK65 infected in human HepG2 cells assessed as inhibition of transformation of sporozoites into liver stage at 10 uM treated 3 hrs after infection measured 40 hrs after drug washout; assay type: functional, organism-based
Summary of the method: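 Compound at 10 μM was added to HepG2 cultures 3 h after P. berghei NK65 sporozoite addition. Liver stages were detected at 40 h p.i. by MAb 2E6/FITC immunofluorescence and counted. Compared with untreated wells by t test. At least three experiments, in duplicate.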

Plasmodium yoelii [10] = assay: Antimalarial activity against Plasmodium yoelii 17XNL infected in Swiss-Webster mouse liver assessed as prevention of appearance of blood-stage parasites at 50 mg/kg, ip administered first dose 15 mins before infection and second and third doses given 6 hrs and 12 hrs postinfection measured up to 22 days; assay type: functional, organism-based; parameters: dose 50 mg/kg
Summary of the method: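 Female Swiss-Webster mice (6–8 weeks, n = 10) were given 50 mg/kg ip in PBS, or PBS alone. Doses were given 15 min before iv injection of P. yoelii 17XNL sporozoites (5 × 10³/mouse), then at 6 h and 12 h p.i. Blood-stage parasites were checked daily on Giemsa-stained smears for up to 3 weeks.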

Plasmodium berghei [11] = assay: Antimalarial activity against PbPKG knockout Plasmodium berghei NK65 infected in human HepG2 cells assessed as reduction of liver stage parasites level treated before infection measured 40 hrs after drug washout; assay type: functional, organism-based
Plasmodium berghei [12] = assay: Antimalarial activity against Plasmodium berghei NK65 infected in human HepG2 cells assessed as reduction of liver stage parasites level at 2 uM treated for 3 hrs measured 40 hrs after drug washout; assay type: functional, organism-based
Summary of the method: (§3)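 HepG2 cells were infected with P. berghei NK65 sporozoites (5 × 10⁴/well) in the presence of compound. The compound-containing medium was removed 3 h after infection. Liver stages at 40 h p.i. were immunostained with MAb 2E6 and FITC secondary, then counted by fluorescence microscopy. At least three experiments, in duplicate.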

Plasmodium berghei [13] = assay: Antimalarial activity against Plasmodium berghei ANKA infected through mosquito bite in C57BL/6 mouse liver assessed as increase of average prepatent period at 50 mg/kg, ip administered first dose 15 mins before infection and second and third doses given 6 hrs and 12 hrs postinfection measured up to 22 days (reference value: 2.66 +/- 0.57 days); conditions: route intraperitoneal
Plasmodium berghei [14] = assay: Antimalarial activity against Plasmodium berghei NK65 infected in human HepG2 cells assessed as inhibition of sporozoite invasion after 1 hr; assay type: functional
Summary of the method: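 HepG2 cells were infected with P. berghei NK65 sporozoites (5 × 10⁴/well) with compound at 0.5, 2 or 10 μM for 1 h at 37°C. Cells were fixed with 4% paraformaldehyde and double-stained to tell intracellular from extracellular sporozoites. Intracellular sporozoites were counted.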

Plasmodium berghei [15] = assay: Antimalarial activity against Plasmodium berghei NK65 infected in human HepG2 cells assessed as inhibition of transformation of sporozoites into liver stage at 10 uM treated for 3 hrs measured 40 hrs after drug washout; assay type: functional, organism-based; summary of the method: as §3

SMILES: CN1CCC(c2cc(-c3ccncc3)c(-c3ccc(F)cc3)[nH]2)CC1
- Activity (Plasmodium yoelii [1]): Active
- fold change (FC) (Plasmodium yoelii [2]): >1000
- Activity (Plasmodium berghei [3]): Active
- Activity (Plasmodium berghei [4]): Dose dependent effect
- Activity (Plasmodium berghei [5]): Active
- fold change (FC) (Plasmodium yoelii [6]): >1000
- Activity (Plasmodium berghei [7]): 50%
- inhibition (Plasmodium berghei [8]): inactive
- inhibition (Plasmodium berghei [9]): inactive
- Activity (Plasmodium yoelii [10]): Active
- Activity (Plasmodium berghei [11]): inactive
- Activity (Plasmodium berghei [12]): Active
- Time (Plasmodium berghei [13]): 5.33 days
- INH (Plasmodium berghei [14]): >1 µM
- inhibition (Plasmodium berghei [15]): Active
